Reference: ChEMBL document CHEMBL1158343, “Synthesis, antimicrobial and antiviral evaluation of substituted imidazole derivatives” (Eur J Med Chem, 2009)
≈ marks a conversion by molar mass, not a printed value.

Columns and labels:
[1] = test system: Respiratory syncytial virus; test: Antiviral activity against RSV infected in human HeLa cells assessed as reduction in virus-induced cytopathogenicity after 3 days; assay type: functional, organism-based; details: 72 h
Sindbis virus = test: Antiviral activity against Sindbis virus infected in african green monkey Vero cells assessed as reduction in virus-induced cytopathogenicity after 3 days; assay type: functional, organism-based; details: 72 h
Candida albicans = test: Antimicrobial activity against Candida albicans after 48 hrs by tube dilution method; assay type: functional
Outline: (§1)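 Tube dilution in DMSO (stock 100 mg/ml) with serial dilutions; incubation 37 °C for 48 h for C. albicans (other organisms' times truncated in text). MIC read as lowest concentration inhibiting visible growth. Norfloxacin (bacteria) and fluconazole (fungi) as reference drugs.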

Coxsackievirus B4 [2] = test: Antiviral activity against Coxsackievirus B4 infected in human HeLa cells assessed as reduction in virus-induced cytopathogenicity after 3 days; assay type: functional, organism-based; details: Enterovirus B, 72 h
Staphylococcus aureus = test: Antimicrobial activity against Staphylococcus aureus after 24 hrs by tube dilution method; assay type: functional; outline: as §1
Coxsackievirus B4 [3] = test: Antiviral activity against Coxsackievirus B4 infected in african green monkey Vero cells assessed as reduction in virus-induced cytopathogenicity after 3 days; assay type: functional, organism-based; details: Enterovirus B, 72 h
Bacillus subtilis = test: Antimicrobial activity against Bacillus subtilis after 24 hrs by tube dilution method; assay type: functional; outline: as §1
Human alphaherpesvirus 1 [4] = test: Antiviral activity against HSV1 KOS infected in human HEL cells assessed as reduction in virus-induced cytopathogenicity after 3 days; assay type: functional, organism-based; details: Human alphaherpesvirus 1, KOS, 72 h
Human alphaherpesvirus 2 = test: Antiviral activity against HSV2 G infected in human HEL cells assessed as reduction in virus-induced cytopathogenicity after 3 days; assay type: functional, organism-based; details: Human alphaherpesvirus 2, strain G, 72 h
Human alphaherpesvirus 1 [5] = test: Antiviral activity against thymidine kinase-deficient acyclovir-resistant HSV1 KOS infected in human HEL cells assessed as reduction in virus-induced cytopathogenicity after 3 days; assay type: functional, organism-based; details: Human alphaherpesvirus 1, KOS, 72 h
Punta Toro virus = test: Antiviral activity against Punta Toro virus infected in african green monkey Vero cells assessed as reduction in virus-induced cytopathogenicity after 3 days; assay type: functional, organism-based; details: 72 h
[6] = Cytotoxicity against human HeLa cells assessed as alteration in cell morphology; assay type: cell-based
Outline: (§2)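 Uninfected cell cultures tested in parallel with the CPE-reduction antiviral assay; cells grown to confluency, then serial compound dilutions added and incubated at 37 °C (3 days in the parallel antiviral set-up). Read-out is microscopic examination of morphology; value is the minimum cytotoxic concentration, the lowest causing a microscopically detectable alteration of normal cell morphology.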

Aspergillus niger = test: Antimicrobial activity against Aspergillus niger after 7 days by tube dilution method; assay type: functional; details: 168 h; outline: as §1
[7] = Cytotoxicity against human HEL cells assessed as alteration in cell morphology; assay type: cell-based; outline: as §2
Escherichia coli = test: Antimicrobial activity against Escherichia coli after 24 hrs by tube dilution method; assay type: functional; outline: as §1
[8] = test system: Mammalian orthoreovirus 1; test: Antiviral activity against Reovirus 1 infected in african green monkey Vero cells assessed as reduction in virus-induced cytopathogenicity after 3 days; assay type: functional, organism-based; details: Mammalian orthoreovirus 1, Vero, 72 h
[9] = test system: Vesicular stomatitis virus; test: Antiviral activity against VSV infected in human HEL cells assessed as reduction in virus-induced cytopathogenicity after 3 days; assay type: functional, organism-based; details: 72 h
[10] = test system: Vesicular stomatitis virus; test: Antiviral activity against VSV infected in human HeLa cells assessed as reduction in virus-induced cytopathogenicity after 3 days; assay type: functional, organism-based; details: 72 h
[11] = Cytotoxicity against african green monkey Vero cells assessed as alteration in cell morphology; assay type: cell-based; details: chlorocebus sabaeus; outline: as §2
Human respirovirus 3 = test: Antiviral activity against Parainfluenza-3 virus infected in african green monkey Vero cells assessed as reduction in virus-induced cytopathogenicity after 3 days; assay type: functional, organism-based; details: Human respirovirus 3, Vero, 72 h

| SMILES | EC50 [1] [µg/mL] | EC50 (Sindbis virus) [µg/mL] | MFC (Candida albicans) [µM] | MIC (Candida albicans) [µM] | EC50 (Coxsackievirus B4 [2]) [µg/mL] | MBC (Staphylococcus aureus) [µM] | MIC (Staphylococcus aureus) [µM] | EC50 (Coxsackievirus B4 [3]) [µg/mL] | MBC (Bacillus subtilis) [µM] | MIC (Bacillus subtilis) [µM] | EC50 (Human alphaherpesvirus 1 [4]) [µg/mL] | EC50 (Human alphaherpesvirus 2) [µg/mL] | EC50 (Human alphaherpesvirus 1 [5]) [µg/mL] | EC50 (Punta Toro virus) [µg/mL] | MCC [6] [µg/mL] | MFC (Aspergillus niger) [µM] | MIC (Aspergillus niger) [µM] | MCC [7] [µg/mL] | MBC (Escherichia coli) [µM] | MIC (Escherichia coli) [µM] | further results |
| --- | --- | --- | --- | --- | --- | --- | --- | --- | --- | --- | --- | --- | --- | --- | --- | --- | --- | --- | --- | --- | --- |
| COc1ccc(-c2nccn2C(=O)c2ccc([N+](=O)[O-])cc2)cc1 | > 100 | > 100 | 147 (≈ 47.5 µg/mL) | 18 (≈ 5.82 µg/mL) | > 100 | 18 (≈ 5.82 µg/mL) | 2 (≈ 0.647 µg/mL) | > 100 | 18 (≈ 5.82 µg/mL) | 2 (≈ 0.647 µg/mL) | > 100 | > 100 | > 100 | > 100 | > 100 | 147 (≈ 47.5 µg/mL) | 9 (≈ 2.91 µg/mL) | > 100 | 147 (≈ 47.5 µg/mL) | 18 (≈ 5.82 µg/mL) | EC50 [8]: > 100 µg/mL; EC50 [9]: > 100 µg/mL; EC50 [10]: > 100 µg/mL; MCC [11]: > 100 µg/mL; EC50 (Human respirovirus 3): > 100 µg/mL |
| O=C(c1ccccc1Br)n1ccnc1-c1ccccc1Cl | > 100 | > 100 | 138 (≈ 49.9 µg/mL) | 17 (≈ 6.15 µg/mL) | > 100 | 268 (≈ 96.9 µg/mL) | 69 (≈ 25 µg/mL) | > 100 | 268 (≈ 96.9 µg/mL) | 69 (≈ 25 µg/mL) | > 100 | > 100 | > 100 | > 100 | > 100 | 138 (≈ 49.9 µg/mL) | 8 (≈ 2.89 µg/mL) | > 100 | 268 (≈ 96.9 µg/mL) | 69 (≈ 25 µg/mL) | EC50 [8]: > 100 µg/mL; EC50 [9]: > 100 µg/mL; EC50 [10]: > 100 µg/mL; MCC [11]: > 100 µg/mL; EC50 (Human respirovirus 3): > 100 µg/mL |
| O=C(c1ccc([N+](=O)[O-])cc1)n1ccnc1-c1cccc(Cl)c1 | > 100 | > 100 | 304 (≈ 99.6 µg/mL) | 38 (≈ 12.5 µg/mL) | > 100 | 305 (≈ 100 µg/mL) | 38 (≈ 12.5 µg/mL) | > 100 | 305 (≈ 100 µg/mL) | 38 (≈ 12.5 µg/mL) | > 100 | > 100 | > 100 | > 100 | > 100 | 152 (≈ 49.8 µg/mL) | 19 (≈ 6.23 µg/mL) | > 100 | 305 (≈ 100 µg/mL) | 38 (≈ 12.5 µg/mL) | EC50 [8]: > 100 µg/mL; EC50 [9]: > 100 µg/mL; EC50 [10]: > 100 µg/mL; MCC [11]: > 100 µg/mL; EC50 (Human respirovirus 3): > 100 µg/mL |
| O=C(c1ccccc1Br)n1ccnc1-c1cccc([N+](=O)[O-])c1 | > 100 | > 100 | 268 (≈ 99.7 µg/mL) | 16 (≈ 5.95 µg/mL) | > 100 | 33 (≈ 12.3 µg/mL) | 4 (≈ 1.49 µg/mL) | > 100 | 268 (≈ 99.7 µg/mL) | 33 (≈ 12.3 µg/mL) | > 100 | > 100 | > 100 | > 100 | > 100 | 67 (≈ 24.9 µg/mL) | 16 (≈ 5.95 µg/mL) | > 100 | 16 (≈ 5.95 µg/mL) | 2 (≈ 0.744 µg/mL) | EC50 [8]: > 100 µg/mL; EC50 [9]: > 100 µg/mL; EC50 [10]: > 100 µg/mL; MCC [11]: > 100 µg/mL; EC50 (Human respirovirus 3): > 100 µg/mL |
| COc1ccc(-c2nccn2C(=O)c2ccccc2Br)cc1 | > 100 | > 100 | 134 (≈ 47.9 µg/mL) | 16 (≈ 5.72 µg/mL) | > 100 | 134 (≈ 47.9 µg/mL) | 16 (≈ 5.72 µg/mL) | > 100 | 628 (≈ 224 µg/mL) | 16 (≈ 5.72 µg/mL) | > 100 | > 100 | > 100 | > 100 | > 100 | 134 (≈ 47.9 µg/mL) | 16 (≈ 5.72 µg/mL) | > 100 | 628 (≈ 224 µg/mL) | 33 (≈ 11.8 µg/mL) | EC50 [8]: > 100 µg/mL; EC50 [9]: > 100 µg/mL; EC50 [10]: > 100 µg/mL; MCC [11]: > 100 µg/mL; EC50 (Human respirovirus 3): > 100 µg/mL |
| O=C(c1ccccc1Br)n1ccnc1-c1ccc(Cl)cc1 | > 100 | > 100 | 138 (≈ 49.9 µg/mL) | 17 (≈ 6.15 µg/mL) | > 100 | 17 (≈ 6.15 µg/mL) | 2 (≈ 0.723 µg/mL) | > 100 | 17 (≈ 6.15 µg/mL) | 2 (≈ 0.723 µg/mL) | > 100 | > 100 | > 100 | > 100 | > 100 | 69 (≈ 25 µg/mL) | 8 (≈ 2.89 µg/mL) | > 100 | 17 (≈ 6.15 µg/mL) | 2 (≈ 0.723 µg/mL) | EC50 [8]: > 100 µg/mL; EC50 [9]: > 100 µg/mL; EC50 [10]: > 100 µg/mL; MCC [11]: > 100 µg/mL; EC50 (Human respirovirus 3): > 100 µg/mL |
